A selection: hits, their analogues and other compounds. The true share with any hit is near 1.3%.
Diaphorase act – diaphorase activation or chemical reduction counter-screen; Diaphorase/resazurin coupled assay, resorufin fluorescence, 16 min; stronger effect = higher value; 1 = vehicle wells, 0 = NADH-free wells; activation factor at 20 µM; 190,000 tested, 0.005% active;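 active = diaphorase activity raised at least twofold by the compound at 20 µM; inactive = activation factor below 2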
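Assay system: bacterial diaphorase enzyme (C. kluyveri) / Input: enzyme 0.07 U/mL final / Medium: 50 mM HEPES pH 7.4 with 4.542 mM MgCl2, 0.005% Tween 20 / Doses: single compound dose of 20 µM, 1% DMSO final / Incubation: 16 min enzyme reaction, ambient temperature / Signal: fluorescence, excitation 544 nm and emission 590 nm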
G6PDH CS – counter-screen for G6PDH assay hits: L. mesenteroides G6PDH inhibition; Purified L. mesenteroides G6PDH, diaphorase/resazurin coupled fluorescence, 45 min; inhibition, % at 5 µM; 200,000 tested, 0.12% active; AID 1020; in the data active = inhibition above about 50%
PfG6PD inh – PfG6PD (Plasmodium falciparum) enzyme inhibition; PfGluPho enzyme, NADPH resazurin-diaphorase fluorescence; inhibition, % at 20 µM; 350,000 tested, 0.78% active; AID 504690;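 active = inhibition reaching at least a set limit at 20 µM in the primary screen, cut at about 59% in these data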;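 also: 0% = DMSO wells with substrate and 100% = DMSO wells lacking glucose-6-phosphate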
Diaph inh CS – counter-screen for diaphorase-based assays: diaphorase inhibitors and chemical oxidizers; AID 1217; inhibition, % at 20 µM; 190,000 tested, 0.69% active; diaphorase resazurin-to-resorufin fluorescence, NADH, 16 min; bacterial (C. kluyveri) enzyme, not human;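 active = primary screen inhibition at 20 µM above a set limit, cut at about 50% in these data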;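 also: plate controls were DMSO with full reaction for no effect and wells lacking NADH for full effect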
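Detection: fluorescence of resorufin formed from resazurin, Ex 544/Em 590 nm; test system: Clostridium kluyveri diaphorase enzyme; amount: 0.14 U/mL diaphorase, enzyme working solution; times: 16-min room-temperature incubation before reading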
HKDC1 inh – inhibitors of human hexokinase HKDC1; Q2TB90; recombinant HKDC1, G6PDH/diaphorase resazurin coupled fluorescence; inhibition, % at 20 µM; 340,000 tested, 0.16% active; AID 493160;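 active = inhibition above about 35% when tested at 20 µM, limit read from the data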;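 also: plate controls were DMSO wells with enzyme for no effect and DMSO wells lacking enzyme for full effect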
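Material – in-house recombinant HK5 (HKDC1) enzyme · Quantity – HKDC1 at 5 µg/mL · Buffer or medium – pH 8.0 Tris buffer with 10 mM MgCl2 · Reagent – glucose with 1 mM ATP · Dosing – single 20 µM dose · Times – reaction time 90 min, room temperature, protected from light · Technique – resorufin fluorescence at 613 nm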
HKDC1 act conf2 – HKDC1 (human) activation, single-dose confirmed. 740 tested, 14% active. inhibition, % at 20 µM. AID 504708. shares compounds with HKDC1 inh. recombinant HKDC1, G6PDH/diaphorase resazurin fluorescence; stronger effect = lower value;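 active = inhibition at or below a set negative limit, negative inhibition meaning the enzyme was activated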
The depositor's hits bear a star; . = no result shown.

SMILES	Diaphorase act	G6PDH CS	PfG6PD inh	Diaph inh CS	HKDC1 inh	HKDC1 act conf2
O=[N+]([O-])c1ccc(N2CCN(S(=O)(=O)c3ccccc3)CC2)cc1	.	.	0	.	4	.
COC(=O)Cn1c2ccc(F)cc2c2nc(C)sc21	0.9	4	13	13	-92	-90*
COc1ccc(CCNCCC(c2ccccc2)c2ccccc2)cc1OC	.	.	-6	.	.	.
N=C1/C(=C\c2coc3ccccc3c2=O)C(=O)N=C2SC(c3ccncc3)=NN12	.	.	8	.	45*	32
Cc1nc2c(c(=O)c3ccccc3n2C)c(=O)n1-c1ccc(F)cc1	.	.	41	.	51*	53
CCOC(=O)C1=C(Cc2ccc(F)cc2)C(=O)c2ccccc2C1=O	0.7	62*	98*	25	73*	59
C=CCn1c(SCC(=O)Nc2sc3c(c2C#N)CCC(C)C3)nc2cc(C(=O)O)ccc2c1=O (stereo not drawn)	.	.	-47	.	39*	33
Cc1nc(N2CCC(C)CC2)c2c(C)c(C(=O)Nc3cccc(C(F)(F)F)c3)sc2n1	0.9	4	8	14	0	.
CC[n+]1c(/C=C2\Sc3ccccc3N2C)ccc2cccc(C)c21	1.6	7	20	-57	-40	-38*
Cn1c(C(=O)N2CCC(C(=O)NCc3ccccc3)CC2)cc2sccc21	.	.	-3	.	-7	.
O=C(O)C1Nc2c(O)cc(Cl)c([N+](=O)[O-])c2C2C=CCC12 (stereo not drawn)	0.3	12	2	71*	32	31
O=C(CCl)N1CCN2C(=O)c3ccccc3C12c1ccc(Cl)cc1 (stereo not drawn)	1	2	17	5	32	8
Cc1ccc2oc(C(=O)N3CCC(N4CCSCC4)CC3)c(C)c2c1	.	.	1	.	35*	-13
Cc1ccc(CN(C)C(=O)CSc2nnc3n2CCCCC3)c(C)c1	.	.	3	.	-6	.
CCOC(=O)c1ccc(NC(=O)CSc2ccc(-c3ccccn3)nn2)cc1	.	.	47	.	37*	31
CC(=O)n1cc(N(C(=O)CCl)c2ccccc2)c2ccccc21	.	.	-1	.	35	9
CCOC(=O)CNC(=O)CSc1nc(C(C)C)nc2c1cnn2-c1ccccc1	.	.	-7	.	.	.
COc1ccc(C(=O)OCCN2CCN(C3=NS(=O)(=O)c4ccccc43)CC2)cc1OC	.	.	11	.	3	.
Cc1ccc(S(=O)(=O)Nc2ccc(O)c3ccccc23)c(C)c1	.	.	40	.	52*	25
CCOC(=O)C(C)Sc1nc(N2CCOCC2)c2c(c1C#N)CC(C)(C)OC2 (stereo not drawn)	.	.	5	.	-1	.
Cc1ccc2cc(CCNC(=O)c3ccc(S(=O)(=O)N4CCOCC4)cc3)c(=O)[nH]c2c1	.	.	28	.	20	.
CCCCC(CC)CN=C(N)NC(N)=NCCCCCCN=C(N)NC(N)=NCC(CC)CCCC (stereo not drawn)	.	.	41	.	42*	46
Cc1onc(-c2ccccc2Cl)c1C(=O)N/N=C(\N)COc1ccc(Cl)cc1	0.9	0	-37	10	-39	-32
COc1ccc(N2CCN(C(=S)NCCc3ccccc3)CC2)cc1	.	.	-1	.	-3	.
O=C(c1c[nH]c(C(=O)C(Cl)(Cl)Cl)c1)c1ccccc1F	.	.	-6	.	37*	1
Cc1cc2cc(CCNC(=O)c3cccc([N+](=O)[O-])c3)c(=O)[nH]c2cc1C	0.6	-2	9	36	40*	16
CC(C)C(NC(=O)c1ccc(C(C)(C)C)cc1)C(=O)Nc1ccc(N2CCOCC2)cc1 (stereo not drawn)	.	.	15	.	1	.
O=C(N/N=C/c1ccc(O)cc1O)c1ccc(CN2C(=O)c3cccc4cccc2c34)cc1	0.9	-8	38	13	-41	-22
C[C@@H]1CN([C@H](C)CO)C(=O)CCCn2nncc2CO[C@@H]1CN(C)S(=O)(=O)c1ccc2c(c1)OCCCO2	.	.	-3	.	.	.

Screens from PubChem.
